Test results reported in ChEMBL document CHEMBL1944602, “Synthesis and biological characterisation of sirtuin inhibitors based on the tenovins” (Bioorg Med Chem, 2012).
pIC50: −log10 of the molar value. The source made the active and inactive calls. The rule behind the calls is not given here.

The compounds below were run against T1, NAD-dependent protein deacetylase sirtuin-1 (Homo sapiens) (UniProt Q96EB6) (assay: Inhibition of SirT1 in human ARN8 cells assessed as p53 activation at 20 uM by beta-galactosidase reporter gene assay relative to control).
T1 sequence (whole entry): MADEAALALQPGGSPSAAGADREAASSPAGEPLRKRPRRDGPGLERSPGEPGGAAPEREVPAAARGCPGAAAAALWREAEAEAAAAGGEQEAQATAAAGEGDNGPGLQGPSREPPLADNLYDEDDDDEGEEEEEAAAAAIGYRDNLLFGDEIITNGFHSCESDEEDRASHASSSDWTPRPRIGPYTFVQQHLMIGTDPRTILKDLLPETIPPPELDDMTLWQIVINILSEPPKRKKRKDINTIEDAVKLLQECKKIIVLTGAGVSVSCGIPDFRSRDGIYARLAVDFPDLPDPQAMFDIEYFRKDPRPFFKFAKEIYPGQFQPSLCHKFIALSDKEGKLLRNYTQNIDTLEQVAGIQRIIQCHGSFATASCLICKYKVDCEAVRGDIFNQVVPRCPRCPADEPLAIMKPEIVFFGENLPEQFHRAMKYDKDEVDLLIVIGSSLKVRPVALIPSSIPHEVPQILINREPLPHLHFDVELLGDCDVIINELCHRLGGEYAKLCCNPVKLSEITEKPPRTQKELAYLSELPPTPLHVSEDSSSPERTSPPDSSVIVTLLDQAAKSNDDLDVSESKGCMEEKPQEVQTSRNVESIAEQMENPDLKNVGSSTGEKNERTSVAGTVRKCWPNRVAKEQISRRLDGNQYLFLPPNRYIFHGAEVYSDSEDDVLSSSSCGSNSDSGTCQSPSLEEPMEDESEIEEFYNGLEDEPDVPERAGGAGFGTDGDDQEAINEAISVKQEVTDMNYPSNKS
Type: cell-based
Summary of the method: (§1)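 p53-dependent transcription measured with a beta-galactosidase reporter in ARN8 cells, run in triplicate. Read-out is the ratio of signal in treated cells to DMSO-control cells, given to 2 significant figures; a positive or negative activity call is also recorded.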

fold change (FC)	SMILES
1.2	CCCCCc1ccc(C(=O)NC(=S)Nc2ccc(NC(=O)CCCCN(C)C)cc2)cc1
0.97	CN(C)CCCCC(=O)Nc1ccc(NC(=S)NC(=O)c2ccc(Cl)c(Cl)c2)cc1

Second part, the compound before the results:

SMILES	fold change (FC)
Cc1ccccc1C(=O)NC(=S)Nc1ccc(NC(=O)CCCCN(C)C)cc1	0.84
CN(C)CCCCC(=O)Nc1ccc(NC(=O)NC(=O)c2ccc(C(C)(C)C)cc2)cc1	6.5
CN(C)CCCCC(=O)Nc1ccc(NC(=S)NC(=O)c2ccccc2Cl)cc1	1.2

What follows are compounds tested against T1, NAD-dependent protein deacetylase sirtuin-1 (Homo sapiens) (assay: Inhibition of SirT1 in human ARN8 cells assessed as p53 activation at 10 uM by beta-galactosidase reporter gene assay relative to control).
Type: cell-based
Summary of the method: as §1

fold change (FC)	SMILES
1.1	CCCCCc1ccc(C(=O)NC(=S)Nc2ccc(NC(=O)CCCCN(C)C)cc2)cc1
1.1	CN(C)CCCCC(=O)Nc1ccc(NC(=S)NC(=O)c2ccc(Cl)c(Cl)c2)cc1

Further lines, the compound ahead of its results:

SMILES	fold change (FC)
Cc1ccccc1C(=O)NC(=S)Nc1ccc(NC(=O)CCCCN(C)C)cc1	0.98
CN(C)CCCCC(=O)Nc1ccc(NC(=O)NC(=O)c2ccc(C(C)(C)C)cc2)cc1	7.3
CN(C)CCCCC(=O)Nc1ccc(NC(=S)NC(=O)c2ccccc2Cl)cc1	1.1

The compounds below were run against T1, NAD-dependent protein deacetylase sirtuin-1 (Homo sapiens) (assay: Inhibition of SirT1 in human ARN8 cells assessed as p53 activation at 5 uM by beta-galactosidase reporter gene assay relative to control).
Type: cell-based
Summary of the method: as §1

fold change (FC)	SMILES
1.1	CCCCCc1ccc(C(=O)NC(=S)Nc2ccc(NC(=O)CCCCN(C)C)cc2)cc1
1.04	CN(C)CCCCC(=O)Nc1ccc(NC(=S)NC(=O)c2ccc(Cl)c(Cl)c2)cc1

Second part, the compound before the results:

SMILES	fold change (FC)
Cc1ccccc1C(=O)NC(=S)Nc1ccc(NC(=O)CCCCN(C)C)cc1	0.99
CN(C)CCCCC(=O)Nc1ccc(NC(=O)NC(=O)c2ccc(C(C)(C)C)cc2)cc1	6.9
CN(C)CCCCC(=O)Nc1ccc(NC(=S)NC(=O)c2ccccc2Cl)cc1	1.2

The compounds below were run against T1, NAD-dependent protein deacetylase sirtuin-1 (Homo sapiens) (assay: Inhibition of SirT1 in human ARN8 cells assessed as p53 activation at 20 uM by beta-galactosidase reporter gene assay).
Type: cell-based
Summary of the method: as §1

inhibition	SMILES
inactive	Cc1ccccc1C(=O)NC(=S)Nc1ccc(NC(=O)CCCCN(C)C)cc1
inactive	CN(C)CCCCC(=O)Nc1ccc(NC(=S)NC(=O)c2ccc(Cl)c(Cl)c2)cc1
Active	CN(C)CCCCC(=O)Nc1ccc(NC(=O)NC(=O)c2ccc(C(C)(C)C)cc2)cc1
inactive	CN(C)CCCCC(=O)Nc1ccc(NC(=S)NC(=O)c2ccccc2Cl)cc1

The compounds below were run against T1, NAD-dependent protein deacetylase sirtuin-1 (Homo sapiens) (assay: Inhibition of SirT1 in human ARN8 cells assessed as p53 activation at 10 uM by beta-galactosidase reporter gene assay).
Type: cell-based
Summary of the method: as §1

inhibition	SMILES
inactive	CCCCCc1ccc(C(=O)NC(=S)Nc2ccc(NC(=O)CCCCN(C)C)cc2)cc1
inactive	CN(C)CCCCC(=O)Nc1ccc(NC(=S)NC(=O)c2ccc(Cl)c(Cl)c2)cc1

Continued, compound first:

SMILES	inhibition
Cc1ccccc1C(=O)NC(=S)Nc1ccc(NC(=O)CCCCN(C)C)cc1	inactive
CN(C)CCCCC(=O)Nc1ccc(NC(=O)NC(=O)c2ccc(C(C)(C)C)cc2)cc1	Active
CN(C)CCCCC(=O)Nc1ccc(NC(=S)NC(=O)c2ccccc2Cl)cc1	inactive

These compounds were tested against T1, NAD-dependent protein deacetylase sirtuin-1 (Homo sapiens) (assay: Inhibition of SirT1 in human ARN8 cells assessed as p53 activation at 5 uM by beta-galactosidase reporter gene assay).
Type: cell-based
Summary of the method: as §1

inhibition	SMILES
inactive	CCCCCc1ccc(C(=O)NC(=S)Nc2ccc(NC(=O)CCCCN(C)C)cc2)cc1
inactive	CN(C)CCCCC(=O)Nc1ccc(NC(=S)NC(=O)c2ccc(Cl)c(Cl)c2)cc1

Further lines, the compound ahead of its results:

SMILES	inhibition
Cc1ccccc1C(=O)NC(=S)Nc1ccc(NC(=O)CCCCN(C)C)cc1	inactive
CN(C)CCCCC(=O)Nc1ccc(NC(=O)NC(=O)c2ccc(C(C)(C)C)cc2)cc1	Active
CN(C)CCCCC(=O)Nc1ccc(NC(=S)NC(=O)c2ccccc2Cl)cc1	inactive

What follows are compounds tested against T2, NAD-dependent protein deacetylase sirtuin-2 (Homo sapiens, UniProt Q8IXJ6) (assay: Inhibition of recombinant human SitT2 by Fluor de Lys fluorescence assay).
T2 sequence (Q8IXJ6 whole entry): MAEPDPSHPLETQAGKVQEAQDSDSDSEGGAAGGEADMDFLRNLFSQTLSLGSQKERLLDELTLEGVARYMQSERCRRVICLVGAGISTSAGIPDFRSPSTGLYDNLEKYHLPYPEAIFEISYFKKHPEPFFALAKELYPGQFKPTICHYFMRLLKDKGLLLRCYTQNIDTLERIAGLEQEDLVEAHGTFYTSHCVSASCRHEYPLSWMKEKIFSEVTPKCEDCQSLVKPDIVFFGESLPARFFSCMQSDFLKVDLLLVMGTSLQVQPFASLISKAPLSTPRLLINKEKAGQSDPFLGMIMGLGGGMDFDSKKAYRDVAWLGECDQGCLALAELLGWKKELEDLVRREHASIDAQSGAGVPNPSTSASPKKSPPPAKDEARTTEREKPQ

pIC50	SMILES
4.37	Cc1ccccc1C(=O)NC(=S)Nc1ccc(NC(=O)CCCCN(C)C)cc1
5.25	CCCCCc1ccc(C(=O)NC(=S)Nc2ccc(NC(=O)CCCCN(C)C)cc2)cc1
4.05	CN(C)CCCCC(=O)Nc1ccc(NC(=O)NC(=O)c2ccc(C(C)(C)C)cc2)cc1
< 4.05	CN(C)CCCCC(=O)Nc1ccc(NC(=S)NC(=O)c2ccccc2Cl)cc1

What follows are compounds tested against T1, NAD-dependent protein deacetylase sirtuin-1 (Homo sapiens) (assay: Inhibition of recombinant human SitT1 at 60 uM by Fluor de Lys fluorescence assay).
Summary of the method: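 Human recombinant SirT1 deacetylation measured with the Fluor de Lys fluorescence kit at a fixed 60 µM inhibitor. Tested on two separate occasions; percent inhibition reported as a mean weighted to the standard error.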

inhibition [%]	SMILES
73.2	CCCCCc1ccc(C(=O)NC(=S)Nc2ccc(NC(=O)CCCCN(C)C)cc2)cc1
8.1	CN(C)CCCCC(=O)Nc1ccc(NC(=S)NC(=O)c2ccc(Cl)c(Cl)c2)cc1

The next lines start with the compound.

SMILES	inhibition [%]
Cc1ccccc1C(=O)NC(=S)Nc1ccc(NC(=O)CCCCN(C)C)cc1	9.9
CN(C)CCCCC(=O)Nc1ccc(NC(=O)NC(=O)c2ccc(C(C)(C)C)cc2)cc1	93.6
CN(C)CCCCC(=O)Nc1ccc(NC(=S)NC(=O)c2ccccc2Cl)cc1	29.3

What follows are compounds tested against T3, NAD-dependent protein deacetylase sirtuin-1 (Homo sapiens, UniProt Q96EB6) (assay: Inhibition of recombinant human SitT1 by Fluor de Lys fluorescence assay).
T3 sequence (Q96EB6 whole entry): T1 sequence (whole entry)

pIC50	SMILES
< 4.05	Cc1ccccc1C(=O)NC(=S)Nc1ccc(NC(=O)CCCCN(C)C)cc1
4.44	CCCCCc1ccc(C(=O)NC(=S)Nc2ccc(NC(=O)CCCCN(C)C)cc2)cc1
4.66	CN(C)CCCCC(=O)Nc1ccc(NC(=O)NC(=O)c2ccc(C(C)(C)C)cc2)cc1
< 4.05	CN(C)CCCCC(=O)Nc1ccc(NC(=S)NC(=O)c2ccccc2Cl)cc1
